What all share (type): functional
For assay [1], the system named is CCRF-CEM. Nature of the assay: Growth inhibition of human CCRF-CEM cells after 48 hrs by sulforhodamine B assay. The procedure, abridged:
(§1)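 NCI screen panel. Five 10-fold concentrations from 10^-4 to 10^-8 M. Exposure for the last 48 h of a 72 h incubation. Growth estimated by sulforhodamine B protein assay. GI50 is the concentration giving 50% growth inhibition. Where that level was not reached or was exceeded, the value is given as above or below the highest or lowest concentration tested.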
A general note: Sulforhodamine B stains cellular protein and so reports cell mass.

The subject of assay [2] is K562. As to the kind of experiment: Growth inhibition of human K562 cells after 48 hrs by sulforhodamine B assay. To be noted: K562, 48 h. A digest of the protocol:
as §1

The subject of assay [3] is EKVX. As to the kind of experiment: Growth inhibition of human EKVX cells after 48 hrs by sulforhodamine B assay. The procedure, abridged: as §1
The subject of assay [4] is HOP-62. As to the kind of experiment: Growth inhibition of human HOP62 cells after 48 hrs by sulforhodamine B assay. To be noted: HOP-62, 48 h. The procedure, abridged:
as §1

Assay [5] relates to NCI-H522. Nature of the assay: Growth inhibition of human NCI-H522 cells after 48 hrs by sulforhodamine B assay. To be noted: NCI-H522, 48 h. The procedure, abridged:
as §1

Assay [6] relates to HCC 2998. As to the kind of experiment: Growth inhibition of human HCC2998 cells after 48 hrs by sulforhodamine B assay. Conditions: HCC 2998, 48 h. A digest of the protocol: as §1
Assay [7] concerns KM12. As to the kind of experiment: Growth inhibition of human KM12 cells after 48 hrs by sulforhodamine B assay. To be noted: KM12, 48 h. The procedure, abridged: as §1
Assay [8] relates to SK-MEL-28. As to the kind of experiment: Growth inhibition of human SK-MEL-28 cells after 48 hrs by sulforhodamine B assay. Conditions: SK-MEL-28, 48 h. A digest of the protocol: as §1
The subject of assay [9] is IGROV-1. As to the kind of experiment: Growth inhibition of human IGROV1 cells after 48 hrs by sulforhodamine B assay. To be noted: IGROV-1, 48 h. A digest of the protocol:
as §1

Assay [10] deals with OVCAR-5. As to the kind of experiment: Growth inhibition of human OVCAR5 cells after 48 hrs by sulforhodamine B assay. Conditions: OVCAR-5, 48 h. A digest of the protocol:
as §1

For assay [11], the system named is 786-0. Nature of the assay: Growth inhibition of human 786-0 cells after 48 hrs by sulforhodamine B assay. Conditions: 786-0, 48 h. The procedure, abridged: as §1
Assay [12] has as its system CAKI-1. As to the kind of experiment: Growth inhibition of human Caki1 cells after 48 hrs by sulforhodamine B assay. Conditions: CAKI-1, 48 h. A digest of the protocol: as §1
Assay [13] has as its system SN12C. As to the kind of experiment: Growth inhibition of human SN12C cells after 48 hrs by sulforhodamine B assay. The procedure, abridged: (§2)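 NCI in vitro panel screen. Compounds tested at five 10-fold dilutions, 10^-4 to 10^-8 M. Cells in 96-well plates were exposed for the last 48 h of a 72 h incubation. Viability/growth was read by sulforhodamine B protein assay. GI50 is the concentration giving 50% growth inhibition. Values beyond the tested range are reported as greater or less than the maximum or minimum concentration.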

The subject of assay [14] is PC-3. As to the kind of experiment: Growth inhibition of human PC3 cells after 48 hrs by sulforhodamine B assay. To be noted: PC-3, 48 h. A digest of the protocol: as §1
The subject of assay [15] is DU-145. Nature of the assay: Growth inhibition of human DU145 cells after 48 hrs by sulforhodamine B assay. To be noted: DU-145, 48 h. A digest of the protocol: as §1
Assay [16] has as its system MCF7. Nature of the assay: Growth inhibition of human MCF7 cells after 48 hrs by sulforhodamine B assay. To be noted: MCF7, 48 h. A digest of the protocol:
as §1

The test system of assay [17] is MDA-N. As to the kind of experiment: Growth inhibition of human MDA-N cells after 48 hrs by sulforhodamine B assay. A digest of the protocol:
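NCI screen panel. Five 10-fold concentrations from 10^-4 to 10^-8 M. Exposure for the last 48 h of a 72 h incubation. Growth estimated by sulforhodamine B protein assay. Where that level was not reached or was exceeded, the value is given as above or below the highest or lowest concentration tested.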

Assay [18] has as its system SR. Nature of the assay: Growth inhibition of human SR cells after 48 hrs by sulforhodamine B assay. A digest of the protocol:
as §2

Assay [19] has as its system SK-MEL-5. Nature of the assay: Growth inhibition of human SK-MEL-5 cells after 48 hrs by sulforhodamine B assay. Conditions: SK-MEL-5, 48 h. A digest of the protocol: as §1
Assay [20] concerns UO-31. As to the kind of experiment: Growth inhibition of human UO31 cells after 48 hrs by sulforhodamine B assay. To be noted: UO-31, 48 h. The procedure, abridged:
as §2

Each structure is given as a SMILES string.

On to `O=C(c1ccc(Cl)cc1Cl)N1CCN(C(=O)c2ccc(Cl)cc2Cl)C1=S`, for which the GI50 amounted to 19.5 µM in assay [1]; 31.4 µM in assay [2]; 20.5 µM in [3]; 23.1 µM in [4]; 18.2 µM in assay [5]; 22 µM in assay [6]. The GI50 in assay [7] turned out to be 15.3 µM; in assay [8], 18.4 µM; in assay [9], 21 µM; in [10] it was 21.6 µM; in assay [11], 18.6 µM; in [12], 22.1 µM. Also, the concentration for 50% growth inhibition (GI50) in [13] stood at 18.1 µM; in assay [14], 22.7 µM; in [15] it was 30.6 µM; in assay [16], 18.3 µM; in [17], 20 µM.
On to `O=C(c1cc(Cl)cc(Cl)c1)N1CCN(C(=O)c2cc(Cl)cc(Cl)c2)C1=S`, for which the GI50 turned out to be 3.3 µM in [1]; 4.8 µM in [2]; 3.3 µM in [18]; 17.6 µM in assay [3]; 14.3 µM in assay [4]; 3.7 µM in [5]. The GI50 worked out at 16.7 µM in assay [6]; 10.1 µM in assay [7]; 12.2 µM in assay [8]; 16.1 µM in assay [19]; 15.3 µM in assay [9]; 22.9 µM in assay [10]. The GI50 is 2.9 µM in assay [11]; 9.7 µM in [12]; 9 µM in assay [13]; 2.3 µM in assay [20]; 16.9 µM in [14]; 10.5 µM in assay [15]. In addition, the values for the GI50 in [16] and in assay [17] were 3.1 µM and 13 µM, respectively.
Turning to `O=C(c1ccco1)N1CCN(C(=O)c2ccco2)C1=S`, the GI50 in assay [1] came to 1.2 µM; in [2] it was 1 µM; in assay [18], 1.8 µM; in [3] it was 13.4 µM; in [4], 8.7 µM; in assay [5], 3.1 µM. Also, the GI50 came to 12.4 µM in [6]; 4 µM in assay [7]; 5.5 µM in assay [8]; 10.1 µM in assay [19]; 6.7 µM in [9]; 17.8 µM in [10]. Besides, the GI50 in [11] was found to be 3.3 µM; in assay [12], 5.1 µM; in assay [13] it was 3.5 µM; in assay [20] it was 3.7 µM; in assay [14] it was 3.9 µM; in assay [15], 2.7 µM. Further, the GI50 in assay [16] came to 3 µM; in [17], 5 µM.
With `COc1cc(C(=O)N2CCN(C(=O)c3cc(OC)c(OC)c(OC)c3)C2=S)cc(OC)c1OC`, the GI50 came to 12.2 µM in [1]; 24.9 µM in [2]; 15.2 µM in [4]; 3.7 µM in assay [5]; 19 µM in [6]; 14.2 µM in assay [7]. The GI50 in [8] was found to be 17.2 µM; in assay [9] it was 24.7 µM; in assay [10] it was 23.2 µM; in assay [11], 11.4 µM; in assay [12] it was 12.3 µM; in assay [13] it was 17.1 µM. The GI50 in assay [20] is 0.2 µM; in [14], 15 µM; in [15], 13.6 µM; in [16], 5.2 µM; in assay [17] it was 15 µM.
As to `O=CN1CCN(C(=O)c2ccco2)C1=S`, the GI50 in assay [1] is 3.6 µM; in assay [2], 2.6 µM; in assay [18], 2.1 µM; in [3], 13.7 µM; in [4], 12 µM; in assay [5], 4 µM. Further, the GI50 in [6] was 13.4 µM; in [7] it was 5.3 µM; in assay [8], 26.2 µM; in [19], 12.7 µM; in [9], 7.5 µM; in [10] it was 18 µM. For the same compound, the GI50 worked out at 3.3 µM in assay [11]; 5.1 µM in assay [12]; 5.3 µM in [13]; 4.5 µM in assay [20]; 5 µM in assay [14]; 2.5 µM in assay [15]. In addition, the GI50 amounted to 2.7 µM in [16] and 9.1 µM in [17].
`O=C(c1ccc(Cl)c(Cl)c1)N1CCN(C(=O)c2ccc(Cl)c(Cl)c2)C1=S`: the GI50 turned out to be 4.5 µM in assay [1]; 16.5 µM in assay [2]; 20.8 µM in assay [3]; 17.6 µM in assay [4]; 6.1 µM in assay [5]; 19.9 µM in assay [6]. The GI50 came to 16.1 µM in assay [7]; 30.6 µM in [8]; 19.7 µM in [9]; 24.3 µM in [10]; 7.2 µM in [11]; 14 µM in assay [12]. Moreover, the GI50 in assay [13] turned out to be 18.3 µM; in [14] it was 16.7 µM; in [15], 14.7 µM; in [16], 5.6 µM; in assay [17] it was 18.3 µM.
As for `O=C(c1cccs1)N1CCN(C(=O)c2cccs2)C1=S`, the concentration for 50% growth inhibition (GI50) is 2.1 µM in assay [1]; 3.5 µM in [2]; 3.4 µM in assay [18]; 15.9 µM in assay [3]; 6.7 µM in [4]; 3.8 µM in assay [5]. Also, the GI50 in [6] was 8 µM; in assay [7], 3.4 µM; in assay [8], 3.8 µM; in assay [19], 4.6 µM; in assay [9], 9.6 µM; in assay [10] it was 17.1 µM. In addition, the GI50 in assay [11] was determined as 2.4 µM; in [12], 3.4 µM; in assay [13] it was 2.6 µM; in assay [20], 2.3 µM; in assay [14], 6.1 µM; in [15], 3.3 µM. Besides, the GI50 in assay [16] came to 3.2 µM; in [17] it was 2.6 µM.
On to `COc1cc(C(=O)N2CCN(C=O)C2=S)cc(OC)c1OC`, for which the GI50 in assay [1] stood at 18.3 µM; in assay [2], 30.8 µM; in [3], 31.8 µM; in [4] it was 20 µM; in assay [5] it was 5.8 µM; in assay [6], 19.8 µM. Besides, the GI50 in [7] was 14.4 µM; in [8], 29.5 µM; in assay [9] it was 21.9 µM; in assay [10] it was 48.5 µM; in assay [11], 12.7 µM; in assay [12] it was 13.6 µM. Moreover, the GI50 was 20.2 µM in [13]; 0.07 µM in [20]; 22.2 µM in assay [14]; 19.6 µM in assay [15]; 5.5 µM in assay [16]; 17.9 µM in assay [17].

The term GI50 denotes the concentration giving 50% growth inhibition. A lower GI50 goes with more potent growth inhibition.

These data come from ChEMBL document CHEMBL1138555, “N-acylated and N,N'-diacylated imidazolidine-2-thione derivatives and N,N'-diacylated tetrahydropyrimidine-2(1H)-thione analogues: synthesis and antiproliferative activity” (Eur J Med Chem, 2009).
